Measurements gathered from unrelated publications.
Compare with care: the assays were run in different laboratories.
Target: Serine/threonine-protein kinase N2 (PKN2, Homo sapiens, UniProt Q16513)

SMILES | test | conditions | endpoint | value
Cc1ccc(NC(=O)c2ccc(CN3CCN(C)CC3)cc2)cc1Nc1nc(-c2cccnc2)cs1 | cell-free assay | 0.5 µM | remaining signal | 108%
Cn1c2c(c3ccc(Cl)c(Cl)c31)C(C#N)C(C)(C)NC2=O (centres unmarked) | thermal stability, DSF | 10 µM | ΔTm | 1.3 °C
Cc1ccc(NC(=O)c2ccc(C)c(C(F)(F)F)c2)cc1C#Cc1nn(C2CCC(O)CC2)c2ncnc(N)c12 (centres unmarked) | cell-free assay | 10 µM | remaining signal | 97%
CC(C)(C)c1nc2c(s1)c1nc(N)ncc1c1ccc(NS(=O)(=O)c3c(F)cccc3F)c(F)c12 | enzyme activity, inhibitor, radiometric | 1 µM | remaining activity | 91%
CCCOc1ccc(OC)c(F)c1C(=O)c1ccc(C(=O)N[C@@H]2CNC[C@H]2NC(=O)c2ccc3[nH]ncc3c2)cc1 | enzyme activity, inhibitor | 50 nM | remaining activity | 78%
Cc1ccc(C(=O)Nc2ccc(CN3CCN(C)CC3)c(C(F)(F)F)c2)cc1C#Cc1cnc2cccnn12 | enzyme activity, inhibitor | 23.5 nM | remaining activity | 99%
Cc1cc(-n2nc(Cc3cc(F)cc(C(F)(F)F)c3)nc2C)ccc1C(N)=O | cell-free assay, competition with immobilised ligand | 1 µM | remaining binding | 100%
Cn1c(=O)n(-c2ccc(C(C)(C)C#N)cc2)c2c3cc(-c4cnc5ccccc5c4)ccc3ncc21 | enzyme activity, inhibitor | 10 µM | remaining activity | 74%
CCCS(=O)(=O)Nc1ccc(F)c(C(=O)c2c[nH]c3ncc(-c4ccc(Cl)cc4)cc23)c1F | enzyme activity, inhibitor | 1 µM | inhibition | < 10%
CC(C)(C)C(=O)c1sc(NC2CCCCC2)nc1N | enzyme activity, inhibitor | 10 µM | remaining activity | 95%
CCC(=O)N[C@H]1CC[C@@H](C(=O)N(C)c2ccc(-c3nc4ccccc4o3)cc2)C1 | cell-free assay, competition with immobilised ligand | 1 µM | remaining binding | 100%
COc1cccc2c(NCc3ccccc3)nc(-n3c(N)nc4ccccc43)nc12 | target engagement in cells, inhibitor, chemoproteomics | 20 mM | inhibition | -3.6%
C[C@@]1(Cc2ccc(C#N)cc2)C(=O)N(c2cc(Cl)cc(Cl)c2)c2ncc(C(=O)NC3(c4nc(C5CCC5)no4)CC3)n21 | cell-free assay, competition with immobilised ligand | 1 µM | remaining binding | 100%
CCN(CC)c1ccc(C2=NNC(=O)CC2C)cc1[N+](=O)[O-] (centres unmarked) | enzyme activity, inhibitor | 10 µM | remaining activity | 94%
COc1cc(-c2cc(-c3ccc(N4CCNCC4)cc3)cnc2C)cc(OC)c1OC | enzyme activity, inhibitor | 0.1 µM | inhibition | 4%
CCS(=O)(=O)c1cc2cc(C[C@@](O)(CC(C)(C)c3ccc(F)cc3C(N)=O)C(F)(F)F)[nH]c2cn1 | cell-free assay, competition with immobilised ligand | 1 µM | remaining binding | 85%
CNCc1ccc(-c2cc(-c3nc(-c4ccc(S(=O)(=O)C(C)C)cc4)cnc3N)on2)cc1 | enzyme activity, inhibitor | 0.4 µM | inhibition | 59%
Cc1ccc(C(=O)NCc2ccsc2)cc1C#Cc1cn(C(C)C)c2ncnc(N)c12 | enzyme activity, inhibitor | 1 µM | activity vs control | 113%
O=C(Nc1cnc(Oc2ccc(F)cc2)nc1)N1CCc2ncccc2[C@@H]1c1ccc(F)cc1 | cell-free assay, competition with immobilised ligand | 1 µM | remaining binding | 78%
CCN(CC)CCNC(=O)c1c(C)[nH]c(/C=C2\C(=O)Nc3ccc(F)cc32)c1C | enzyme activity, inhibitor | 10 µM | inhibition | 69%
